# Assay results reported in paper PMC5595133 (Theranostics, 2017).
# Assays:
# HUVEC cells = assay: Cell cycle assay by flow cytometry; format: cell-based, human; details: 50 nM (calculated by free DM1), 12 h
# B16 cells = assay: Cell cycle assay by flow cytometry; format: cell-based, mouse; details: 50 nM (calculated by free DM1), 12 h
# [1] = In vivo safety examination; set-up: species or system C57BL/6 mice
# In short: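 This used the B16 s.c. model in C57BL/6 mice with tail-vein dosing in saline. Body weight was recorded every other day. On day 25 after implantation, 500 μL of blood was taken without heparin and centrifuged (4000 rpm, 5 min); ALT and AST were measured in serum. 20 μL of peripheral blood went for WBC, RBC and platelet counts by autoanalyzer. Heart, liver, spleen, kidney and lung were formalin-fixed, paraffin-embedded, cut at 5 μm and H&E-stained for light microscopy.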
# MCF-7 cells = assay: Cell cycle assay by flow cytometry; format: cell-based, human; details: 50 nM (calculated by free DM1), 12 h
compound,measurement,setting,value
"COc1cc2cc(c1Cl)N(C)C(=O)C[C@H](OC(=O)[C@H](C)N(C)C(=O)CCS)[C@]1(C)O[C@H]1[C@H](C)[C@@H]1C[C@@](O)(NC(=O)O1)[C@H](OC)/C=C/C=C(\C)C2 [DM1, Maytansinoid DM1]",percentage of cells in G2/M phase,HUVEC cells,42.23%
same,percentage of cells in G2/M phase,B16 cells,58.26%
same,body weight change versus saline,"[1]; B16 tumor-bearing C57BL/6 mice, 400 μg/kg DM1 i.v. every other day x5, n=6",significant body weight loss
same,"H&E histology of major organs (heart, liver, spleen, lung, kidney)","[1]; end of test, 200×",severer organic damages
same,count of white blood cells (WBC),"[1]; peripheral blood at the end of test, n=6, compared with the normal value",decreased the count
same,"liver function, circulating ALT and AST","[1]; serum on day 25, n=6",obvious hepatic cytolysis
same,percentage of cells in G2/M phase,MCF-7 cells,57.18%
